ChEMBL document CHEMBL1781935, “Amberlite-IRA-402 (OH) ion exchange resin mediated synthesis of indolizines, pyrrolo [1,2-a] quinolines and isoquinolines: antibacterial and antifungal evaluation of the products” (2011)
Converted amounts (≈) assume the structure as drawn. The source made the active and inactive calls. The rule behind the calls is not given here.

Tests used:
[1] = tested on: Vibrio cholerae; assay: Antibacterial activity against Vibrio cholerae isolate 7201 at 1 to 1000 ug/ml after overnight incubation by disc diffusion method; assay type: functional
[2] = tested on: Bacillus subtilis; assay: Antibacterial activity against Bacillus subtilis UC564; assay type: functional
Method in brief: (§1)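 MIC by broth and agar dilution. Broth: 0.1 ml suspension (2 × 10^6 cfu/ml) in Mueller-Hinton broth with test drug at 1–1000 µg/ml, 37 °C overnight. Agar: serial drug dilutions in Mueller-Hinton agar, spot-inoculated with 2 × 10^6 cfu/spot, 37 °C for 24 h. MIC was the lowest concentration with no visible growth. Antibiotic controls were included.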

[3] = tested on: Shigella dysenteriae; assay: Antibacterial activity against Shigella dysenteriae isolate 3 at 1 to 1000 ug/ml after overnight incubation by disc diffusion method; assay type: functional
[4] = tested on: Vibrio cholerae; assay: Antibacterial activity against Vibrio cholerae isolate 7201 at 10 to 80 ug/ml after overnight incubation by broth dilution method; assay type: functional, organism-based
[5] = tested on: Enterococcus faecalis; assay: Antibacterial activity against Enterococcus faecalis isolate 29212 at 1 to 1000 ug/ml after overnight incubation by disc diffusion method; assay type: functional
Method in brief: (§2)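 Disc diffusion on Mueller-Hinton agar. Plates seeded with 0.1 ml bacterial suspension (2 × 10^6 cfu/ml). Sterile 6 mm paper discs were impregnated with compound solutions at 1–1000 µg/ml and incubated at 37 °C overnight. Read-out was the diameter of the clear inhibition zone. Stocks were 1 mg/ml in 4% Tween 80 or 4% propylene glycol.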

[6] = tested on: Escherichia coli; assay: Antibacterial activity against Escherichia coli ATCC 25938 at 1 to 1000 ug/ml after overnight incubation by disc diffusion method; assay type: functional; method in brief: as §2
[7] = tested on: Salmonella typhimurium; assay: Antibacterial activity against Salmonella Typhimurium isolate 11; assay type: functional, Salmonella enterica subsp. enterica serovar Typhimurium; conditions: Salmonella enterica; method in brief: as §1
[8] = tested on: Staphylococcus aureus; assay: Antibacterial activity against Staphylococcus aureus ATCC 25923; assay type: functional; method in brief: as §1
[9] = tested on: Shigella dysenteriae; assay: Antibacterial activity against Shigella dysenteriae isolate 3; assay type: functional
[10] = tested on: Bacillus subtilis; assay: Antibacterial activity against Bacillus subtilis UC564 at 1 to 1000 ug/ml after overnight incubation by disc diffusion method; assay type: functional; method in brief: as §2
[11] = tested on: Staphylococcus aureus; assay: Antibacterial activity against Staphylococcus aureus ATCC 25923 at 10 to 80 ug/ml after overnight incubation by broth dilution method; assay type: functional, organism-based
Method in brief: (§3)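 Bactericidal testing with double-fold drug dilutions in Mueller-Hinton broth. Tubes inoculated with 1 ml suspension (2 × 10^6 cfu/ml) and shaken at 200 rpm at 37 °C for 24 h. Drug was added at mid-logarithmic growth. Viable colony counts were taken from 1.0 ml aliquots plated on nutrient agar.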

[12] = tested on: Vibrio cholerae; assay: Antibacterial activity against Vibrio cholerae isolate 720 at 1 to 1000 ug/ml after overnight incubation by disc diffusion method; assay type: functional
[13] = tested on: Salmonella typhi; assay: Antibacterial activity against Salmonella typhi DIRW at 1 to 1000 ug/ml after overnight incubation by disc diffusion method; assay type: functional; conditions: Salmonella enterica subsp. enterica serovar Typhi
[14] = tested on: Staphylococcus aureus; assay: Antibacterial activity against Staphylococcus aureus ATCC 25923 at 1 to 1000 ug/ml after overnight incubation by disc diffusion method; assay type: functional; method in brief: as §2
[15] = tested on: Salmonella typhi; assay: Antibacterial activity against Salmonella typhi DIRW; assay type: functional, Salmonella enterica subsp. enterica serovar Typhi; conditions: Salmonella enterica
[16] = tested on: Vibrio parahaemolyticus; assay: Antibacterial activity against Vibrio parahaemolyticus isolate 72016 at 1 to 1000 ug/ml after overnight incubation by disc diffusion method; assay type: functional; method in brief: as §2
[17] = tested on: Enterococcus faecalis; assay: Antibacterial activity against Streptococcus faecalis isolate 29212; assay type: functional; method in brief: as §1
[18] = tested on: Klebsiella pneumoniae; assay: Antibacterial activity against Klebsiella pneumoniae isolate J/1/4; assay type: functional; method in brief: as §1
[19] = tested on: Pseudomonas aeruginosa; assay: Antibacterial activity against Pseudomonas aeruginosa ATCC 27853 at 10 to 80 ug/ml after overnight incubation by broth dilution method; assay type: functional, organism-based; method in brief: as §3
[20] = tested on: Shigella flexneri; assay: Antibacterial activity against Shigella flexneri DN13; assay type: functional; method in brief: as §1
[21] = tested on: Shigella flexneri; assay: Antibacterial activity against Shigella flexneri DN13 at 1 to 1000 ug/ml after overnight incubation by disc diffusion method; assay type: functional; method in brief: as §2
[22] = tested on: Micrococcus luteus; assay: Antibacterial activity against Micrococcus luteus AGD1; assay type: functional; method in brief: as §1
[23] = tested on: Vibrio cholerae; assay: Antibacterial activity against Vibrio cholerae isolate 7201; assay type: functional
[24] = tested on: Bacillus subtilis; assay: Antibacterial activity against Bacillus subtilis UC564 at 10 to 80 ug/ml after overnight incubation by broth dilution method; assay type: functional, organism-based; method in brief: as §3
[25] = tested on: Pseudomonas aeruginosa; assay: Antibacterial activity against Pseudomonas aeruginosa ATCC 27853 at 1 to 1000 ug/ml after overnight incubation by disc diffusion method; assay type: functional; method in brief: as §2
[26] = tested on: Escherichia coli; assay: Antibacterial activity against Escherichia coli ATCC 25938 at 10 to 80 ug/ml after overnight incubation by broth dilution method; assay type: functional, organism-based; method in brief: as §3
[27] = tested on: Escherichia coli; assay: Antibacterial activity against Escherichia coli ATCC 25938; assay type: functional; method in brief: as §1
[28] = tested on: Salmonella typhimurium; assay: Antibacterial activity against Salmonella Typhimurium isolate 11 at 1 to 1000 ug/ml after overnight incubation by disc diffusion method; assay type: functional, organism-based; conditions: Salmonella enterica subsp. enterica serovar Typhimurium; method in brief: as §2
[29] = tested on: Klebsiella pneumoniae; assay: Antibacterial activity against Klebsiella pneumoniae isolate J/1/4 at 1 to 1000 ug/ml after overnight incubation by disc diffusion method; assay type: functional; method in brief: as §2
[30] = tested on: Pseudomonas aeruginosa; assay: Antibacterial activity against Pseudomonas aeruginosa ATCC 27853; assay type: functional; method in brief: as §1
[31] = tested on: Shigella dysenteriae; assay: Antibacterial activity against Shigella dysenteriae isolate 3 at 10 to 80 ug/ml after overnight incubation by broth dilution method; assay type: functional, organism-based
[32] = tested on: Micrococcus luteus; assay: Antibacterial activity against Micrococcus luteus AGD1 at 1 to 1000 ug/ml after overnight incubation by disc diffusion method; assay type: functional; method in brief: as §2
[33] = tested on: Vibrio parahaemolyticus; assay: Antibacterial activity against Vibrio parahaemolyticus isolate 72016; assay type: functional; method in brief: as §1

Row | SMILES | diameter of the inhibition zone (DIZ) [1] [mm] | MIC [2] [mg/L] | diameter of the inhibition zone (DIZ) [3] [mm] | Activity [4] | diameter of the inhibition zone (DIZ) [5] | diameter of the inhibition zone (DIZ) [6] | MIC [7] [mg/L] | MIC [8] [mg/L] | MIC [9] [mg/L] | diameter of the inhibition zone (DIZ) [10] [mm] | Activity [11] | MIC [15] [mg/L] | MIC [17] [mg/L] | MIC [18] [mg/L] | MIC [20] [mg/L] | MIC [22] [mg/L] | MIC [23] [mg/L] | MIC [27] [mg/L] | MIC [30] [mg/L] | MIC [33] [mg/L] | also measured
1 | CCOC(=O)c1c(C(=O)OCC)c2ccc3ccccc3n2c1C(=O)c1ccccc1 | 7.7 | 16 (≈ 38.5 µM) | 11.1 | Active | inactive | 8.1 mm | > 500 | 64 (≈ 154 µM) | 32 (≈ 77 µM) | 10 | Active | 500 (≈ 1200 µM) | 500 (≈ 1200 µM) | 256 (≈ 616 µM) | > 500 | 500 (≈ 1200 µM) | 128 (≈ 308 µM) | > 500 | 32 (≈ 77 µM) | 64 (≈ 154 µM) | diameter of the inhibition zone (DIZ) [12]: 7.7 mm; diameter of the inhibition zone (DIZ) [13]: inactive; diameter of the inhibition zone (DIZ) [14]: 10.2 mm; diameter of the inhibition zone (DIZ) [16]: 9.3 mm; Activity [19]: Active; diameter of the inhibition zone (DIZ) [21]: inactive; Activity [24]: Active; diameter of the inhibition zone (DIZ) [25]: 9.7 mm; Activity [26]: Active; diameter of the inhibition zone (DIZ) [28]: inactive; diameter of the inhibition zone (DIZ) [29]: 8.6 mm; Activity [31]: Active; diameter of the inhibition zone (DIZ) [32]: inactive
2 | N#Cc1cc2ccccn2c1C(=O)c1ccccc1 | 10 | 16 (≈ 65 µM) | 9 | Active | inactive | inactive | 500 (≈ 2030 µM) | 32 (≈ 130 µM) | 128 (≈ 520 µM) | 9.7 | Active | 500 (≈ 2030 µM) | 500 (≈ 2030 µM) | 64 (≈ 260 µM) | 500 (≈ 2030 µM) | 256 (≈ 1040 µM) | 16 (≈ 65 µM) | > 500 | > 500 | 256 (≈ 1040 µM) | diameter of the inhibition zone (DIZ) [12]: 10 mm; diameter of the inhibition zone (DIZ) [13]: inactive; diameter of the inhibition zone (DIZ) [14]: 12.1 mm; diameter of the inhibition zone (DIZ) [16]: 7.5 mm; Activity [19]: Active; diameter of the inhibition zone (DIZ) [21]: inactive; Activity [24]: Active; diameter of the inhibition zone (DIZ) [25]: inactive; Activity [26]: Active; diameter of the inhibition zone (DIZ) [28]: inactive; diameter of the inhibition zone (DIZ) [29]: 8.9 mm; Activity [31]: Active; diameter of the inhibition zone (DIZ) [32]: 7.5 mm
3 | CC1(C)S[C@@H]2[C@H](NC(=O)[C@H](N)c3ccc(O)cc3)C(=O)N2[C@H]1C(=O)O [AMOXICILLIN] | – | 0.5 (≈ 1.37 µM) | – | – | – | – | > 1000 | 0.5 (≈ 1.37 µM) | 64 (≈ 175 µM) | – | – | 128 (≈ 350 µM) | 0.25 (≈ 0.684 µM) | 128 (≈ 350 µM) | 128 (≈ 350 µM) | 0.5 (≈ 1.37 µM) | 256 (≈ 701 µM) | 0.5 (≈ 1.37 µM) | 256 (≈ 701 µM) | 256 (≈ 701 µM) | –
